Assay results reported in publication PMC10439066 (Drugs in R&D, 2023).

How the values were obtained:
female rats = assay: Repeat-dose in vivo toxicity study, rat; design: species or system Wistar strain); conditions: up to highest tested dose of 70 mg/kg, 13 weeks, Bayer data on file
[1] = 60 mg BID; cited from earlier work
female monkeys = assay: Repeat-dose in vivo toxicity study, monkey; design: species or system cynomolgus macaque monkeys (Macaca fascicularis); conditions: cynomolgus monkey
progesterone receptor = conditions: cited from earlier work
recombinant human AKR1C4 = target: T1, recombinant human AKR1C4 (Homo sapiens, UniProt P17516); assay: Related enzyme screen; format: biochemical; conditions: preclinical screen
T1 sequence (P17516 1-323): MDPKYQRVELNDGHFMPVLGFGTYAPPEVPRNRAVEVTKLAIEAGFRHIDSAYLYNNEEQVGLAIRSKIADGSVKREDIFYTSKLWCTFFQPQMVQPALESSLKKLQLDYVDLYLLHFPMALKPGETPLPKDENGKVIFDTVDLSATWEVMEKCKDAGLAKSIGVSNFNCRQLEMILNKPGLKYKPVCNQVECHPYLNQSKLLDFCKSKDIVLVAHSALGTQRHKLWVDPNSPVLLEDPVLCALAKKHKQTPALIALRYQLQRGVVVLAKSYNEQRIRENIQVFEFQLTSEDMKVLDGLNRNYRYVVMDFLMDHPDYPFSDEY

endometriotic lesions = conditions: cited from earlier work
AKR1C3 = target: T2, AKR1C3 (Homo sapiens, UniProt P42330); assay: AKR1C3 biochemical assay; conditions: in vitro
T2 sequence (P42330 1-323): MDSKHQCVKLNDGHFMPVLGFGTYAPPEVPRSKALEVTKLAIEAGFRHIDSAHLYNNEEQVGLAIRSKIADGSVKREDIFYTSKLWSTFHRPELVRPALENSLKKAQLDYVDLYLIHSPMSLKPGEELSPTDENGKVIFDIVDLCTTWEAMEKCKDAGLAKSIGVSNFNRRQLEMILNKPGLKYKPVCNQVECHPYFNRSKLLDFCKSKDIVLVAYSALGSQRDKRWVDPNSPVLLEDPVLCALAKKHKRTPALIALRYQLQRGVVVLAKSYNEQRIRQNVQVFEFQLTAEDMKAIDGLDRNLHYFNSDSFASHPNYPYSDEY

[2] = test system: adult premenopausal women with endometriosis-related pain symptoms; assay: AKRENDO1 phase IIa trial, adverse events; format: in vivo, human
Summary of the method: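 Randomized, placebo-controlled phase IIa trial in women ≥18 years with surgically or imaging-confirmed endometriosis who met defined pain criteria. Oral dosing: 3 mg OD, 10 mg OD, 30 mg OD, 30 mg BID, 60 mg BID, or placebo for 12 weeks. Visits at days 10, 28, 56 and 84 (±4 d), plus follow-up 2 weeks after end of treatment. Incidence of AEs, SAEs and TEAEs recorded.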

For `CN(CCC(=O)O)C(=O)c1ccc2c(c1)CC[C@@H]1[C@@H]2CC[C@]2(C)C(c3cncc(F)c3)=CC[C@@H]12` [BAY1128688], the hepatotoxicity (female rats) is given as “No hepatotoxicity was observed”, the “total concentration in human plasma” value [1] is given as “approximately 10 µM” and the “unbound maximum steady-state concentration in human plasma” value [1] is given as under 0.1 µM. The “Increase in liver transaminases in animal toxicology study” value (female monkeys) was “Not observed in cynomolgus monkey animal toxicology study with BAY1128688”, the “Isolated increase in serum bilirubin in animal toxicology study” value (female monkeys) was “Observed in cynomolgus monkey animal toxicology study with BAY1128688” and the agonism or antagonism (progesterone receptor) was “no relevant agonism or antagonism”. The “activity against related enzyme” value (recombinant human AKR1C4) was “no relevant activity”, the “effect on endometriotic lesions compared with vehicle group” value (endometriotic lesions) was “reduced endometriotic lesions” and the “ovarian cyclicity after treatment” value (endometriotic lesions) was “remained unchanged”. The IC50 (AKR1C3) was under 2 nM, the “Any AE” value ([2]; 3 mg OD n = 11) was 8 (72.7) Number (%) and the “Any SAE” value ([2]; 3 mg OD n = 11) was 1 (9.1) Number (%). The “Any TEAE” value ([2]; 3 mg OD n = 11) was 5 (45.5) Number (%), the “Any TESAE” value ([2]; 3 mg OD n = 11) was 1 (9.1) Number (%) and the “Discontinuation due to TEAE” value ([2]; 3 mg OD n = 11) was 0 Number (%). The “Discontinuation due to TESAE” value ([2]; 3 mg OD n = 11) was 0 Number (%), the “Procedure-related TEAE” value ([2]; 3 mg OD n = 11) was 0 Number (%) and the “SAE related to procedure” value ([2]; 3 mg OD n = 11) was 0 Number (%). For the same compound, the “Study-drug-related SAE” value ([2]; 3 mg OD n = 11) was 0 Number (%), the “Study-drug-related TEAE” value ([2]; 3 mg OD n = 11) was 4 (36.4) Number (%) and the “participants with TEAEs” value ([2]; 10 mg OD) was 32.3%. The “participants with study-drug-related TEAEs” value ([2]; 10 mg OD) was 9.7%, the “Any AE” value ([2]; 10 mg OD n = 31) was 16 (51.6) Number (%) and the “Any SAE” value ([2]; 10 mg OD n = 31) was 0 Number (%). The “Any TEAE” value ([2]; 10 mg OD n = 31) was 10 (32.3) Number (%), the “Any TESAE” value ([2]; 10 mg OD n = 31) was 0 Number (%) and the “Discontinuation due to TEAE” value ([2]; 10 mg OD n = 31) was 1 (3.2) Number (%). The “Discontinuation due to TESAE” value ([2]; 10 mg OD n = 31) was 0 Number (%), the “Procedure-related TEAE” value ([2]; 10 mg OD n = 31) was 0 Number (%) and the “SAE related to procedure” value ([2]; 10 mg OD n = 31) was 0 Number (%). For the same compound, the “Study-drug-related SAE” value ([2]; 10 mg OD n = 31) was 0 Number (%), the “Study-drug-related TEAE” value ([2]; 10 mg OD n = 31) was 3 (9.7) Number (%) and the “Any AE” value ([2]; 30 mg BID n = 11) was 7 (63.6) Number (%). For the same compound, the “Any SAE” value ([2]; 30 mg BID n = 11) was 0 Number (%), the “Any TEAE” value ([2]; 30 mg BID n = 11) was 6 (54.5) Number (%) and the “Any TESAE” value ([2]; 30 mg BID n = 11) was 0 Number (%). For the same compound, the “Discontinuation due to TEAE” value ([2]; 30 mg BID n = 11) was 2 (18.2) Number (%), the “Discontinuation due to TESAE” value ([2]; 30 mg BID n = 11) was 0 Number (%) and the “Procedure-related TEAE” value ([2]; 30 mg BID n = 11) was 0 Number (%). For the same compound, the “SAE related to procedure” value ([2]; 30 mg BID n = 11) was 0 Number (%), the “Study-drug-related SAE” value ([2]; 30 mg BID n = 11) was 0 Number (%) and the “Study-drug-related TEAE” value ([2]; 30 mg BID n = 11) was 2 (18.2) Number (%). For the same compound, the “participants with TEAEs” value ([2]; 30 mg OD) was 90.0%, the “Any AE” value ([2]; 30 mg OD n = 10) was 9 (90.0) Number (%) and the “Any SAE” value ([2]; 30 mg OD n = 10) was 2 (20.0) Number (%). For the same compound, the “Any TEAE” value ([2]; 30 mg OD n = 10) was 9 (90.0) Number (%), the “Any TESAE” value ([2]; 30 mg OD n = 10) was 2 (20.0) Number (%) and the “Discontinuation due to TEAE” value ([2]; 30 mg OD n = 10) was 0 Number (%). The “Discontinuation due to TESAE” value ([2]; 30 mg OD n = 10) was 0 Number (%), the “Procedure-related TEAE” value ([2]; 30 mg OD n = 10) was 0 Number (%) and the “SAE related to procedure” value ([2]; 30 mg OD n = 10) was 0 Number (%). For the same compound, the “Study-drug-related SAE” value ([2]; 30 mg OD n = 10) was 1 (10.0) Number (%), the “Study-drug-related TEAE” value ([2]; 30 mg OD n = 10) was 4 (40.0) Number (%) and the “participants with study-drug-related TEAEs” value ([2]; 60 mg BID) was 51.9%. For the same compound, the “Any AE” value ([2]; 60 mg BID n = 27) was 23 (85.2) Number (%), the “Any SAE” value ([2]; 60 mg BID n = 27) was 1 (3.7) Number (%) and the “Any TEAE” value ([2]; 60 mg BID n = 27) was 21 (77.8) Number (%). For the same compound, the “Any TESAE” value ([2]; 60 mg BID n = 27) was 1 (3.7) Number (%), the “Discontinuation due to TEAE” value ([2]; 60 mg BID n = 27) was 3 (11.1) Number (%) and the “Discontinuation due to TESAE” value ([2]; 60 mg BID n = 27) was 0 Number (%). The “Procedure-related TEAE” value ([2]; 60 mg BID n = 27) was 2 (7.4) Number (%), the “SAE related to procedure” value ([2]; 60 mg BID n = 27) was 0 Number (%) and the “Study-drug-related SAE” value ([2]; 60 mg BID n = 27) was 1 (3.7) Number (%). For the same compound, the “Study-drug-related TEAE” value ([2]; 60 mg BID n = 27) was 14 (51.9) Number (%).
